In ChEMBL document CHEMBL1151261, “Antineoplastic agents. 509: synthesis of fluorcombstatin phosphate and related 3-halostilbenes(1)” (J Nat Prod, 2005):
≈ marks a conversion by molar mass, not a printed value.

How the values were obtained:
[1] = tested on: DU-145; assay: Cytotoxicity against human DU145 cells after 48 hrs by sulforhodamine B assay; assay type: functional; conditions: DU-145, 48 h
How it was run: (§1)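 Human tumor lines exposed to compound for 48 h, then fixed with trichloroacetic acid and stained with sulforhodamine B (NCI standard protocol); optical density read on a microplate reader. GI50 is the concentration giving a 50% reduction in net protein increase, calculated from optical density data.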

[2] = tested on: NCI-H460; assay: Cytotoxicity against human NCI-H460 cells after 48 hrs by sulforhodamine B assay; assay type: functional; conditions: NCI-H460, 48 h; how it was run: as §1
[3] = tested on: P388; assay: Cytotoxicity against mouse P388 cells after 48 hrs by Coulter particle counting; conditions: P388, 48 h, read-out: ED50 (the source's name)
[4] = Displacement of [3H]colchicine from tubulin
How it was run: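 [3H]colchicine binding with 1.0 μM tubulin, 5.0 μM [3H]colchicine and inhibitor at 1.0 μM.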

[5] = tested on: BXPC-3; assay: Cytotoxicity against human BxPC3 cells after 48 hrs by sulforhodamine B assay; assay type: functional; conditions: BXPC-3, 48 h; how it was run: as §1
[6] = tested on: KM-20L2; assay: Cytotoxicity against human KM20L2 cells after 48 hrs by sulforhodamine B assay; assay type: functional; conditions: KM-20L2, 48 h; how it was run: as §1
[7] = tested on: SF-268; assay: Cytotoxicity against human SF268 cells after 48 hrs by sulforhodamine B assay; assay type: functional; conditions: SF-268, 48 h; how it was run: as §1
[8] = tested on: MCF7; assay: Cytotoxicity against human MCF7 cells after 48 hrs by sulforhodamine B assay; assay type: functional; conditions: MCF7, 48 h; how it was run: as §1
[9] = tested on: Neisseria gonorrhoeae; assay: Antimicrobial activity against Neisseria gonorrhoeae ATCC 49226 after 24 hrs by broth microdilution assay; assay type: functional; conditions: ATCC 49226, 24 h
How it was run: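 Neisseria tested by NCCLS broth microdilution in gonococcal typing broth. Final inoculum about 5×10^5 CFU/mL; 2-fold compound dilutions from DMSO; DMSO turbidity control; 37 °C with 5% CO₂ without agitation, 24 h. MIC = lowest concentration with no visible growth.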

SMILES | GI50 [1] [µg/mL] | GI50 [2] [µg/mL] | EC50 [3] [µg/mL] | Activity [4] [%] | GI50 [5] [µg/mL] | GI50 [6] [µg/mL] | GI50 [7] [µg/mL] | GI50 [8] [µg/mL] | MIC [9] [µg/mL]
COc1ccc(/C=C\c2cc(OC)c(OC)c(OC)c2)cc1O [COMBRETASTATIN A4] | 0.0008 (≈ 0.00253 µM) | 0.0006 (≈ 0.0019 µM) | 0.0003 (≈ 0.000948 µM) | 81 | 0.39 (≈ 1.23 µM) | 0.061 (≈ 0.193 µM) | < 0.001 | – | –
COc1ccc(/C=C/c2cc(OC)c(OC)c(O[Si](C)(C)C(C)(C)C)c2)cc1[N+](=O)[O-] | 2.8 (≈ 6.28 µM) | 2.9 (≈ 6.51 µM) | 2.22 (≈ 4.98 µM) | – | > 10 | > 10 | 4.1 (≈ 9.2 µM) | 3.2 (≈ 7.18 µM) | –
COc1ccc(/C=C\c2cc(O)c(OC)c(OC)c2)cc1[N+](=O)[O-] | 0.39 (≈ 1.18 µM) | 0.31 (≈ 0.936 µM) | 0.402 (≈ 1.21 µM) | – | 2.5 (≈ 7.55 µM) | 1.8 (≈ 5.43 µM) | 0.62 (≈ 1.87 µM) | 0.49 (≈ 1.48 µM) | –
COc1ccc(/C=C\c2cc(O)c(OC)c(OC)c2)cc1N.Cl | 0.012 | 0.035 | 0.0289 | – | 1 | 1.3 | 0.0022 | < 0.01 | –
COc1ccc(/C=C\c2cc(Br)c(OC)c(OC)c2)cc1OP(=O)([O-])[O-].[Na+].[Na+] | 0.0046 | 0.0028 | < 0.01 | – | 0.093 | 0.23 | 0.0034 | 0.0041 | –
COc1ccc(/C=C\c2cc(Br)c(OC)c(OC)c2)cc1OP(=O)([O-])[O-].[Cs+].[Cs+] | 0.0079 | 0.0066 | < 0.01 | – | 0.15 | 0.48 | 0.0064 | 0.0044 | –
COc1ccc(/C=C\c2cc(Br)c(OC)c(OC)c2)cc1OP(=O)([O-])[O-].[Li+].[Li+] | 0.0066 | 0.0026 | < 0.01 | – | 0.13 | 0.11 | 0.003 | 0.0039 | –
COc1cc(/C=C\c2ccc(OC)c(OP(=O)([O-])[O-])c2OP(=O)([O-])[O-])cc(OC)c1OC.[Na+].[Na+].[Na+].[Na+] | 0.034 | 0.038 | < 0.01 | – | 1.5 | 0.53 | 0.036 | 0.024 | –
COc1ccc(/C=C\c2cc(Br)c(OC)c(OC)c2)cc1OP(=O)([O-])[O-].[Rb+].[Rb+] | 0.042 | 0.041 | < 0.01 | – | 0.56 | 2.6 | 0.023 | 0.043 | –
COc1ccc(/C=C\c2cc(N)c(OC)c(OC)c2)cc1N | 0.044 (≈ 0.146 µM) | 0.014 (≈ 0.0466 µM) | 0.036 (≈ 0.12 µM) | – | 0.053 (≈ 0.176 µM) | 0.03 (≈ 0.0999 µM) | 0.076 (≈ 0.253 µM) | < 0.01 | –
COc1ccc(/C=C\c2cc(OC)c(OC)c(OC)c2)cc1OP(=O)([O-])[O-].[Na+].[Na+] [FOSBRETABULIN DISODIUM] | – | 0.029 | 0.0004 | – | – | 0.034 | 0.036 | – | –
C1COCCN1.C1COCCN1.COc1ccc(/C=C\c2cc(F)c(OC)c(OC)c2)cc1OP(=O)(O)O | 0.0046 | 0.005 | 0.015 | – | 0.73 | > 1 | 0.0087 | 0.0079 | –
COc1ccc(/C=C\c2cc(F)c(OC)c(OC)c2)cc1OP(=O)([O-])[O-].[Li+].[Li+] | 0.0043 | 0.0039 | 0.019 | – | 0.49 | > 1 | 0.004 | 0.0038 | –
COc1ccc(/C=C\c2cc(OC)c(OC)c(OC)c2)c(O)c1O [COMBRETASTATIN A-1] | 0.17 (≈ 0.512 µM) | 0.74 (≈ 2.23 µM) | 0.251 (≈ 0.755 µM) | – | 4.4 (≈ 13.2 µM) | 0.061 (≈ 0.184 µM) | – | – | –
COc1ccc(/C=C\c2cc(F)c(OC)c(OC)c2)cc1OP(=O)([O-])[O-].[K+].[K+] | 0.0037 | 0.0043 | 0.0074 | – | 0.548 | > 1 | 0.0039 | 0.004 | –
COc1ccc(/C=C\c2cc(Br)c(OC)c(OC)c2)cc1OP(=O)([O-])[O-].[K+].[K+] | 0.0028 | 0.0029 | < 0.01 | – | 0.2 | 0.24 | 0.0032 | 0.0035 | –
COc1ccc(/C=C\c2cc(O)c(OC)c(OC)c2)cc1N | 0.035 (≈ 0.116 µM) | 0.03 (≈ 0.0996 µM) | 0.0174 (≈ 0.0577 µM) | – | 0.37 (≈ 1.23 µM) | 0.39 (≈ 1.29 µM) | 0.04 (≈ 0.133 µM) | 0.06 (≈ 0.199 µM) | –
COc1ccc(/C=C\c2cc(F)c(OC)c(OC)c2)cc1OP(=O)([O-])[O-].[Na+].[Na+] | 0.0036 | 0.0094 | 0.0298 | – | 0.59 | 1.5 | 0.0051 | 0.0044 | 16
COc1ccc(/C=C\c2cc(O)c(OC)c(OC)c2)cc1O | 0.0043 (≈ 0.0142 µM) | 0.19 (≈ 0.628 µM) | 0.26 (≈ 0.86 µM) | – | 2.3 (≈ 7.61 µM) | 1.2 (≈ 3.97 µM) | 0.0083 (≈ 0.0275 µM) | 0.49 (≈ 1.62 µM) | –
COc1ccc(/C=C/c2cc(Cl)c(OC)c(OC)c2)cc1O | 0.038 (≈ 0.118 µM) | 0.034 (≈ 0.106 µM) | 0.027 (≈ 0.0842 µM) | – | 0.59 (≈ 1.84 µM) | 1.4 (≈ 4.36 µM) | 0.048 (≈ 0.15 µM) | 0.041 (≈ 0.128 µM) | –
COc1ccc(/C=C\c2cc(Br)c(OC)c(OC)c2)cc1OP(=O)([O-])[O-].[Mg+2] | 0.0045 | 0.0039 | < 0.01 | – | 0.074 | 0.27 | 0.0053 | 0.0045 | –
COc1ccc(/C=C\c2cc(Br)c(OC)c(OC)c2)cc1OP(=O)([O-])[O-].[Ca+2] | 0.0063 | 0.0068 | 0.288 | – | < 0.001 | 0.37 | 0.0022 | 0.0022 | –
COc1ccc(/C=C/c2cc(O)c(OC)c(OC)c2)cc1[N+](=O)[O-] | 0.36 (≈ 1.09 µM) | 0.25 (≈ 0.755 µM) | 0.224 (≈ 0.676 µM) | – | 1.1 (≈ 3.32 µM) | 1.2 (≈ 3.62 µM) | 0.41 (≈ 1.24 µM) | 0.56 (≈ 1.69 µM) | –
COc1ccc(/C=C\c2cc(OC)c(OC)c([N+](=O)[O-])c2)cc1[N+](=O)[O-] | 0.34 (≈ 0.944 µM) | 0.24 (≈ 0.666 µM) | > 10 | – | 0.39 (≈ 1.08 µM) | 0.27 (≈ 0.749 µM) | 0.59 (≈ 1.64 µM) | 0.37 (≈ 1.03 µM) | –
C1CCNCC1.C1CCNCC1.COc1ccc(/C=C\c2cc(F)c(OC)c(OC)c2)cc1OP(=O)(O)O | 0.011 | 0.022 | 0.004 | – | 0.39 | > 1 | 0.0075 | 0.011 | –
